# Tests used:
# Format in all cases: functional
# [1] = tested on: HOP-92; assay: Cytotoxicity against human HOP92 cells assessed as growth inhibition at 10 uM after 48 hrs by sulphorhodamine B assay; conditions: HOP-92, 48 h, read-out: GI
# In short: (§1)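 NCI-60 one-dose screen per the NCI Drug Evaluation Branch protocol. Cells given a single 10 µM concentration with 48 h continuous exposure. Growth estimated by sulphorhodamine B protein assay. Result expressed as percentage growth inhibition relative to untreated growth.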
# [2] = tested on: NCI-H23; assay: Cytotoxicity against human NCI-H23 cells assessed as growth inhibition at 10 uM after 48 hrs by sulphorhodamine B assay; conditions: NCI-H23, 48 h, read-out: GI; in short: as §1
# [3] = Cytotoxicity against human EKVX cells assessed as growth inhibition at 10 uM after 48 hrs by sulphorhodamine B assay; conditions: read-out: GI; in short: as §1
# [4] = tested on: A549; assay: Cytotoxicity against human A549 cells assessed as growth inhibition at 10 uM after 48 hrs by sulphorhodamine B assay; conditions: A549, 48 h, read-out: GI; in short: as §1
# [5] = tested on: NCI/ADR-RES; assay: Cytotoxicity against human NCI/ADR-RES cells assessed as growth inhibition at 10 uM after 48 hrs by sulphorhodamine B assay; conditions: read-out: GI; in short: as §1
# [6] = tested on: SNB-75; assay: Cytotoxicity against human SNB75 cells assessed as growth inhibition at 10 uM after 48 hrs by sulphorhodamine B assay; conditions: SNB-75, 48 h, read-out: GI; in short: as §1
# [7] = tested on: U-251; assay: Cytotoxicity against human U251 cells assessed as growth inhibition at 10 uM after 48 hrs by sulphorhodamine B assay; conditions: U-251, 48 h, read-out: GI; in short: as §1
# [8] = tested on: SNB-19; assay: Cytotoxicity against human SNB19 cells assessed as growth inhibition at 10 uM after 48 hrs by sulphorhodamine B assay; conditions: SNB-19, 48 h, read-out: GI; in short: as §1
# [9] = tested on: SF-295; assay: Cytotoxicity against human SF295 cells assessed as growth inhibition at 10 uM after 48 hrs by sulphorhodamine B assay; conditions: SF-295, 48 h, read-out: GI; in short: as §1
# [10] = tested on: DU-145; assay: Cytotoxicity against human DU145 cells assessed as growth inhibition at 10 uM after 48 hrs by sulphorhodamine B assay; conditions: DU-145, 48 h, read-out: GI; in short: as §1
# [11] = tested on: SF-268; assay: Cytotoxicity against human SF268 cells assessed as growth inhibition at 10 uM after 48 hrs by sulphorhodamine B assay; conditions: SF-268, 48 h, read-out: GI; in short: as §1
# [12] = tested on: PC-3; assay: Cytotoxicity against human PC3 cells assessed as growth inhibition at 10 uM after 48 hrs by sulphorhodamine B assay; conditions: PC-3, 48 h, read-out: GI; in short: as §1
# [13] = tested on: UACC-62; assay: Cytotoxicity against human UACC62 cells assessed as growth inhibition at 10 uM after 48 hrs by sulphorhodamine B assay; conditions: UACC-62, 48 h, read-out: GI; in short: as §1
# [14] = tested on: SK-MEL-2; assay: Cytotoxicity against human SK-MEL-2 cells assessed as growth inhibition at 10 uM after 48 hrs by sulphorhodamine B assay; conditions: SK-MEL-2, 48 h, read-out: GI; in short: as §1
# [15] = tested on: SK-MEL-5; assay: Cytotoxicity against human SK-MEL-5 cells assessed as growth inhibition at 10 uM after 48 hrs by sulphorhodamine B assay; conditions: SK-MEL-5, 48 h, read-out: GI; in short: as §1
# [16] = tested on: M14; assay: Cytotoxicity against human M14 cells assessed as growth inhibition at 10 uM after 48 hrs by sulphorhodamine B assay; conditions: M14, 48 h, read-out: GI; in short: as §1
# [17] = tested on: LOX IMVI; assay: Cytotoxicity against human LOXIMVI cells assessed as growth inhibition at 10 uM after 48 hrs by sulphorhodamine B assay; conditions: read-out: GI; in short: as §1
# [18] = tested on: UO-31; assay: Cytotoxicity against human UO31 cells assessed as growth inhibition at 10 uM after 48 hrs by sulphorhodamine B assay; conditions: UO-31, 48 h, read-out: GI; in short: as §1
# [19] = tested on: CAKI-1; assay: Cytotoxicity against human Caki1 cells assessed as growth inhibition at 10 uM after 48 hrs by sulphorhodamine B assay; conditions: CAKI-1, 48 h, read-out: GI; in short: as §1
# [20] = tested on: RXF 393; assay: Cytotoxicity against human RXF393 cells assessed as growth inhibition at 10 uM after 48 hrs by sulphorhodamine B assay; conditions: RXF 393, 48 h, read-out: GI; in short: as §1
# [21] = tested on: ACHN; assay: Cytotoxicity against human ACHN cells assessed as growth inhibition at 10 uM after 48 hrs by sulphorhodamine B assay; conditions: read-out: GI; in short: as §1
# [22] = tested on: SR; assay: Cytotoxicity against human SR cells assessed as growth inhibition at 10 uM after 48 hrs by sulphorhodamine B assay; conditions: read-out: GI; in short: as §1
# [23] = tested on: A498; assay: Cytotoxicity against human A498 cells assessed as growth inhibition at 10 uM after 48 hrs by sulphorhodamine B assay; conditions: A498, 48 h, read-out: GI; in short: as §1
# [24] = tested on: RPMI-8226; assay: Cytotoxicity against human RPMI8226 cells assessed as growth inhibition at 10 uM after 48 hrs by sulphorhodamine B assay; conditions: RPMI-8226, 48 h, read-out: GI; in short: as §1
# [25] = tested on: MOLT-4; assay: Cytotoxicity against human MOLT4 cells assessed as growth inhibition at 10 uM after 48 hrs by sulphorhodamine B assay; conditions: MOLT-4, 48 h, read-out: GI; in short: as §1
# [26] = tested on: K562; assay: Cytotoxicity against human K562 cells assessed as growth inhibition at 10 uM after 48 hrs by sulphorhodamine B assay; conditions: K562, 48 h, read-out: GI; in short: as §1
# [27] = tested on: HL-60(TB); assay: Cytotoxicity against human HL-60(TB) cells assessed as growth inhibition at 10 uM after 48 hrs by sulphorhodamine B assay; conditions: HL-60, 48 h, read-out: GI
# In short: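 NCI-60 one-dose primary screen run to the Drug Evaluation Branch protocol. Cells are exposed to a single 10 µM concentration for 48 h continuously, and growth is read by SRB protein assay. Data are reported as percent growth of treated cells, expressed as % growth inhibition.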
# [28] = tested on: SK-OV-3; assay: Cytotoxicity against human SKOV3 cells assessed as growth inhibition at 10 uM after 48 hrs by sulphorhodamine B assay; conditions: SK-OV-3, 48 h, read-out: GI; in short: as §1
# [29] = tested on: CCRF-CEM; assay: Cytotoxicity against human CCRF-CEM cells assessed as growth inhibition at 10 uM after 48 hrs by sulphorhodamine B assay; conditions: read-out: GI; in short: as §1
# [30] = tested on: OVCAR-5; assay: Cytotoxicity against human OVCAR5 cells assessed as growth inhibition at 10 uM after 48 hrs by sulphorhodamine B assay; conditions: OVCAR-5, 48 h, read-out: GI; in short: as §1
# [31] = tested on: OVCAR-4; assay: Cytotoxicity against human OVCAR4 cells assessed as growth inhibition at 10 uM after 48 hrs by sulphorhodamine B assay; conditions: OVCAR-4, 48 h, read-out: GI; in short: as §1
# [32] = tested on: IGROV-1; assay: Cytotoxicity against human IGROV1 cells assessed as growth inhibition at 10 uM after 48 hrs by sulphorhodamine B assay; conditions: IGROV-1, 48 h, read-out: GI; in short: as §1
# [33] = tested on: T47D; assay: Cytotoxicity against human T47D cells assessed as growth inhibition at 10 uM after 48 hrs by sulphorhodamine B assay; conditions: read-out: GI; in short: as §1
# [34] = tested on: Hs-578T; assay: Cytotoxicity against human Hs578T cells assessed as growth inhibition at 10 uM after 48 hrs by sulphorhodamine B assay; conditions: read-out: GI; in short: as §1
# [35] = tested on: NCI-H522; assay: Cytotoxicity against human NCI-H522 cells assessed as growth inhibition at 10 uM after 48 hrs by sulphorhodamine B assay; conditions: NCI-H522, 48 h, read-out: GI; in short: as §1
# [36] = tested on: HT-29; assay: Cytotoxicity against human HT-29 cells assessed as growth inhibition at 10 uM after 48 hrs by sulphorhodamine B assay; conditions: HT-29, 48 h, read-out: GI; in short: as §1
# [37] = tested on: MCF7; assay: Cytotoxicity against human MCF7 cells assessed as growth inhibition at 10 uM after 48 hrs by sulphorhodamine B assay; conditions: MCF7, 48 h, read-out: GI; in short: as §1
# [38] = tested on: MDA-MB-435; assay: Cytotoxicity against human MDA-MB-435 cells assessed as growth inhibition at 10 uM after 48 hrs by sulphorhodamine B assay; conditions: MDA-MB-435, 48 h, read-out: GI; in short: as §1
# [39] = tested on: HCT-15; assay: Cytotoxicity against human HCT15 cells assessed as growth inhibition at 10 uM after 48 hrs by sulphorhodamine B assay; conditions: HCT-15, 48 h, read-out: GI; in short: as §1
# [40] = tested on: MDA-MB-468; assay: Cytotoxicity against human MDA-MB-468 cells assessed as growth inhibition at 10 uM after 48 hrs by sulphorhodamine B assay; conditions: MDA-MB-468, 48 h, read-out: GI; in short: as §1
# [41] = tested on: HCT-116; assay: Cytotoxicity against human HCT116 cells assessed as growth inhibition at 10 uM after 48 hrs by sulphorhodamine B assay; conditions: HCT-116, 48 h, read-out: GI; in short: as §1
smiles,measurement,setting,value
COc1ccc(-c2c3c(nc4ncnc(N)c24)C(C)CCC3)cc1 (stereo unspecified),inhibition of growth at 10 µM,[1],20.4%
same,inhibition of growth at 10 µM,[2],< 10%
same,inhibition of growth at 10 µM,[3],11.5%
same,inhibition of growth at 10 µM,[4],< 10%
same,inhibition of growth at 10 µM,[5],16.3%
same,inhibition of growth at 10 µM,[6],20.5%
same,inhibition of growth at 10 µM,[7],18.5%
same,inhibition of growth at 10 µM,[8],10%
same,inhibition of growth at 10 µM,[9],< 10%
same,inhibition of growth at 10 µM,[10],< 10%
same,inhibition of growth at 10 µM,[11],< 10%
same,inhibition of growth at 10 µM,[12],15%
same,inhibition of growth at 10 µM,[13],20.9%
same,inhibition of growth at 10 µM,[14],< 10%
same,inhibition of growth at 10 µM,[15],10%
same,inhibition of growth at 10 µM,[16],< 10%
same,inhibition of growth at 10 µM,[17],13%
same,inhibition of growth at 10 µM,[18],10.4%
same,inhibition of growth at 10 µM,[19],< 10%
same,inhibition of growth at 10 µM,[20],20.3%
same,inhibition of growth at 10 µM,[21],10%
same,inhibition of growth at 10 µM,[22],17.3%
same,inhibition of growth at 10 µM,[23],< 10%
same,inhibition of growth at 10 µM,[24],25%
same,inhibition of growth at 10 µM,[25],14.3%
same,inhibition of growth at 10 µM,[26],23.4%
same,inhibition of growth at 10 µM,[27],< 10%
same,inhibition of growth at 10 µM,[28],< 10%
same,inhibition of growth at 10 µM,[29],23%
same,inhibition of growth at 10 µM,[30],< 10%
same,inhibition of growth at 10 µM,[31],12.6%
same,inhibition of growth at 10 µM,[32],< 10%
same,inhibition of growth at 10 µM,[33],47.7%
same,inhibition of growth at 10 µM,[34],< 10%
same,inhibition of growth at 10 µM,[35],< 10%
same,inhibition of growth at 10 µM,[36],< 10%
same,inhibition of growth at 10 µM,[37],< 10%
same,inhibition of growth at 10 µM,[38],< 10%
same,inhibition of growth at 10 µM,[39],20%
same,inhibition of growth at 10 µM,[40],11.3%
same,inhibition of growth at 10 µM,[41],14.2%
